Measurements as given in ChEMBL document CHEMBL4316585, “On the role of synthesized hydroxylated chalcones as dual functional amyloid-β aggregation and ferroptosis inhibitors for potential treatment of Alzheimer's disease” (Eur J Med Chem, 2019).
pIC50: −log10 of the molar value. The source made the active and inactive calls. The calls are words filed in the database; no cut-off is given here.

Columns and labels:
[1] = target: Amyloid-beta precursor protein (Homo sapiens) (UniProt P05067); experiment: Inhibition of HFIP-pretreated amyloid beta (1 to 42 residues) (unknown origin) self aggregation at 25 uM after 7 days by ThT-based fluorometric method relative to control
Method in brief: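 Aβ1-42 (25 μM) incubated with or without inhibitor (25 μM, 1:1) in 10 mM phosphate buffer pH 7.4 with 100 mM NaCl at 37 °C for 7 days. Inhibitor-only blanks included. Samples diluted in 50 mM glycine-NaOH pH 8.0 containing 5 μM ThT, fluorescence read at ex 440/em 485 nm. % inhibition = (1−IFi/IFc)×100 after background subtraction, triplicate.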

SH-SY5Y [2] = experiment: Neuroprotective activity against amyloid beta (1 to 42)-induced neurodegeneration in human SH-SY5Y cells assessed as cell viability at 10 uM preincubated for 4 hrs followed by amyloid beta (1 to 42) addition and measured after 48 hrs by MTS assay (reference value: 60.4%); assay type: functional; details: for viability at 10 µM: read-out: Activity
SH-SY5Y [3] = experiment: (§1) Neurotoxicity against human SH-SY5Y cells assessed as cell viability at 10 to 40 uM after 24 hrs […] relative to control; assay type: toxicity, cell-based; details: sh-sy5y, 24 h, 40 µM
SH-SY5Y [4] = experiment: Neuroprotective activity against amyloid beta (1 to 42)-induced neurodegeneration in human SH-SY5Y cells assessed as cell viability at 1 uM preincubated for 4 hrs followed by amyloid beta (1 to 42) addition and measured after 48 hrs by MTS assay (reference value: 55.1%); assay type: functional; details: read-out: Activity
HEK293 [5] = experiment: Inhibition of erastin-induced ferroptosis in HEK293 cells preincubated for 4 hrs followed by erastin stimulation and measured at next day by MTS assay; assay type: functional, cell-based, Homo sapiens; details: for pIC50: Homo sapiens, HEK293, read-out: IC50
Method in brief: (§2)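 HEK-293 cells grown in DMEM with 10 % FBS, 1 % pen/strep and 1 mM sodium pyruvate, 37 °C, 5 % CO2. Seeded 5000/well for 24 h. Compounds at a range of concentrations added 4 h before ferroptosis induction with (1S,3R)-RSL3 (500 nM) or erastin (10 μM). MTS viability read 24 h after induction, normalized to vehicle. IC50 taken as the mean of ≥3 experiments.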

SH-SY5Y [6] = experiment: Inhibition of RSL3-induced lipid peroxidation in human SH-SY5Y cells at 10 uM incubated for 24 hrs by BODIPY-C11'581/591 probe-based flow cytometric analysis; assay type: functional, cell-based
Method in brief: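 SH-SY5Y seeded 2×10^4/well and adhered 24 h, then given compound plus RSL3 (500 nM) for 24 h. Stained with BODIPY-C11 581/591 (1 μM) for 30 min at 37 °C in the dark. Flow cytometry at ex 488, em 525±25 nm, 10,000 events. Controls: untreated (negative), DEM 1 mM, and RSL3 alone.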

SH-SY5Y [7] = experiment: Neuroprotective activity against amyloid beta (1 to 42)-induced neurodegeneration in human SH-SY5Y cells assessed as increase in cell viability at 1 uM preincubated for 4 hrs followed by amyloid beta (1 to 42) addition after 48 hrs by micrograph method; assay type: functional, cell-based
Method in brief: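 SH-SY5Y cells pretreated with compound (1 μM), then exposed to Aβ1-42 (10 μM) for 48 h. Cell morphology and clumping assessed by light micrographs against vehicle and Aβ-alone cells.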

HEK293 [8] = experiment: Inhibition of (1S,3R)-RSL3-induced ferroptosis in HEK293 cells preincubated for 4 hrs followed by (1S,3R)-RSL3 stimulation and measured at next day by MTS assay; details: Homo sapiens
SH-SY5Y [9] = experiment: Neuroprotective activity against amyloid beta (1 to 42)-induced neurodegeneration in human SH-SY5Y cells assessed as cell viability at 0.5 uM preincubated for 4 hrs followed by amyloid beta (1 to 42) addition and measured after 48 hrs by MTS assay (reference value: 55.1%); assay type: functional; details: read-out: Activity
HEK293 [10] = experiment: Inhibition of (1S,3R)-RSL3-induced ferroptosis in HEK293 cells preincubated for 4 hrs followed by erastin stimulation and measured at next day by MTS assay; assay type: functional, cell-based, Homo sapiens; method in brief: as §2
SH-SY5Y [11] = experiment: Inhibition of amyloid beta (1 to 42)-induced lipid peroxidation in human SH-SY5Y cells at 10 uM incubated for 48 hrs by BODIPY-C11'581/591 probe-based flow cytometric analysis; assay type: functional, cell-based
Method in brief: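 SH-SY5Y seeded 2×10^4/well and adhered 24 h, then given compound with Aβ1-42 for 48 h. Stained with BODIPY-C11 581/591 (1 μM) for 30 min at 37 °C in the dark. Flow cytometry at ex 488, em 525±25 nm, 10,000 events. Untreated, DEM (1 mM) and Aβ-alone controls.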

[12] = as §1; assay type: toxicity, cell-based; details: SH-SY5Y cells, read-out: Activity

Chain of Amyloid-beta precursor protein (Homo sapiens) (P05067 whole entry, the tested form may be a part): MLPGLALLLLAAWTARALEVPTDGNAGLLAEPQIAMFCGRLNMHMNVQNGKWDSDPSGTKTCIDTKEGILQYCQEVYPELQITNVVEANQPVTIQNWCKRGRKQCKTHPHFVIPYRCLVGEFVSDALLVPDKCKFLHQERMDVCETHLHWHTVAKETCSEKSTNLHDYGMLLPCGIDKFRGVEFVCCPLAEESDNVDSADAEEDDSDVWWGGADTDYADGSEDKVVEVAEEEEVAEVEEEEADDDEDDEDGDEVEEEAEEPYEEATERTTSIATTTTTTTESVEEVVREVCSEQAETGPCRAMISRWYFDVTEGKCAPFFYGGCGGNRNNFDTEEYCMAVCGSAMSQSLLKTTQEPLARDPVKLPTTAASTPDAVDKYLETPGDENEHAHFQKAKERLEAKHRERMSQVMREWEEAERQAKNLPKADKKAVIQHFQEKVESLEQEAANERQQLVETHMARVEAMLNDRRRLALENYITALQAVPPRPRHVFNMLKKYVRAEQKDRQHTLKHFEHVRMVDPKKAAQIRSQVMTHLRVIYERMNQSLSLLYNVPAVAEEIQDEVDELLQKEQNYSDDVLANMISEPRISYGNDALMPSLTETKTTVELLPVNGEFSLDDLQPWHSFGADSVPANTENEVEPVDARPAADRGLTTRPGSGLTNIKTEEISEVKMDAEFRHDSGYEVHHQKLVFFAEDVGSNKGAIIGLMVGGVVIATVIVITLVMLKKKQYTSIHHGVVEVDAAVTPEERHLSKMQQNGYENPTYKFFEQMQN

SMILES	inhibition [1]	Activity (SH-SY5Y [3])	viability at 1 µM (SH-SY5Y [4])	viability at 10 µM (SH-SY5Y [2])	viability at 0.5 µM (SH-SY5Y [9])	other results
COc1ccc(/C=C/C(=O)c2cc(O)cc(O)c2)cc1	19%	Non-Toxic				Activity (SH-SY5Y [2]): Active
COc1ccc(/C=C/C(=O)c2ccc(O)c(O)c2O)cc1	70.3 to 76.3%	Non-Toxic	70.8 to 77.5%	96.5 to 106%	66.7 to 73.8%	pIC50 (HEK293 [5]): 5.41; inhibition (SH-SY5Y [6]): Active; Activity (SH-SY5Y [7]): Active; pIC50 (HEK293 [8]): 5.75
O=C(O[C@@H]1Cc2c(O)cc(O)cc2O[C@@H]1c1cc(O)c(O)c(O)c1)c1cc(O)c(O)c(O)c1 [EPIGALOCATECHIN GALLATE]	52.9%		63%	92.5%	60.1%	IC50 (HEK293 [5]; hek293): Not Active; IC50 (HEK293 [10]): Not Active
COc1ccc(/C=C/C(=O)c2cccc(O)c2)cc1OC	inactive	Non-Toxic				
COc1cc(/C=C/C(=O)CC(=O)/C=C/c2ccc(O)c(OC)c2)ccc1O [CURCUMIN]				76%		
Cc1cccc(/C=C/C(=O)c2ccc(O)c(O)c2O)c1	70.3 to 76.3%	Non-Toxic	70.8 to 77.5%	96.5 to 106%	66.7 to 73.8%	inhibition (SH-SY5Y [11]): Active; pIC50 (HEK293 [5]): 5.42; Activity (SH-SY5Y [7]): Active; pIC50 (HEK293 [8]): 6.35
O=C(/C=C/c1cccc(Cl)c1)c1ccc(O)c(O)c1O	70.3 to 76.3%	Non-Toxic	70.8 to 77.5%	96.5 to 106%	66.7 to 73.8%	pIC50 (HEK293 [5]): 5.50; inhibition (SH-SY5Y [6]): Active; Activity (SH-SY5Y [7]): Active; pIC50 (HEK293 [8]): 6.07
Cc1cccc(/C=C/C(=O)c2cccc(O)c2)c1	inactive					viability at 24 h, up to 40 µM [12]: 73.6 to 77.4%
COCOc1ccc(C(=O)/C=C/c2ccc(OC)cc2)c(O)c1OCOC	16.4%	Non-Toxic		72 to 84.9%		
COCOc1ccc(C(=O)/C=C/c2cccc(Cl)c2)c(O)c1OCOC	16.4%	Non-Toxic		72 to 84.9%		
Cc1cccc(/C=C/C(=O)c2cc(O)cc(O)c2)c1	27.2%	Non-Toxic				Activity (SH-SY5Y [2]): Active
COCOc1ccc(C(=O)/C=C/c2cccc(C)c2)c(O)c1OCOC	16.4%	Non-Toxic		72 to 84.9%		
